RanGTP-Impb inh: disruptors of Ran-importin-beta complex formation – biochemical, FRET, CFP-Ran, YFP-importin-beta, homogeneous, primary screen. cell-free CFP-Ran/YFP-importin-beta FRET ratio. inhibition, % (concentration not given with the values). actives 1.1% (n = 300,000);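 active = more than half of the replicate wells show a fall in the fluorescence ratio signal beyond about 16%, limit read from the data, passing the limit was not always enough; inconclusive = exactly half of the replicate wells pass the set limit; inactive = fewer than half of replicates pass the limit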;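 note: 0% = DMSO wells and 100% = Ran loaded with GDP instead of GTP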
Calpain2 inh: blocks pig calpain II enzyme activity; actives 0.37% (n = 220,000); purified calpain II, fluorogenic peptide substrate, 30 min; inhibition, % at 16 µM;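 active = inhibition above about 50%, limit read from the data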
Runt-CBFb FRET: Runt domain-CBFb interaction inhibition; Cerulean-Runt/Venus-CBFb FRET ratio 530/480, 1 h; inhibition, % at 20 µM; AID 1496; Q01196+Q13951; actives 0.46% (n = 220,000);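 active = inhibition over about 50% at 20 µM in the single-dose screen, limit read from the data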;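 note: 0% = DMSO wells and 100% = excess unlabeled CBFb competitor control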
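Assay system: Cerulean-tagged RUNX1 Runt domain (FRET donor) fusion protein / Amount: 100 nM each of Venus-CBFb and Cerulean-Runt domain / Medium: Tris buffer pH 7.5 with salts and BSA / Also added: Venus-CBFb 100 nM / Schedule: 1 h complex formation plus 1 h compound treatment, room temperature / Signal: FRET fluorescence / Read-out: loss of energy transfer signal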
Runt-SMMHC FRET: Runt domain-CBFb-SMMHC interaction inhibition; actives 0.74% (n = 220,000); Cerulean-Runt/Venus-CBFb-SMMHC FRET ratio 530/480, 1 h; inhibition, % at 20 µM; Q01196+Q13951; AID 1434;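 active = mean inhibition across duplicate retests at 20 µM reaching about 50%, limit read from the data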;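 note: 0% = DMSO wells and 100% = wells with excess untagged CBFb-SMMHC; inhibitors lower the FRET ratio by blocking Runt binding to CBFb-SMMHC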
FAS-TE inh: FAS thioesterase (human) inhibition; P49327; recombinant FAS-TE, OMFH fluorogenic substrate, fluorescence endpoint; inhibition, % at 15 µM; actives 0.67% (n = 360,000); AID 602261;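 active = compounds whose normalised, plate-corrected inhibition of enzyme fluorescence in the single-dose primary screen is 50% or more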;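 note: 0% = DMSO with enzyme and 100% = substrate without enzyme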
Target sequence (P49327 whole entry, looked up): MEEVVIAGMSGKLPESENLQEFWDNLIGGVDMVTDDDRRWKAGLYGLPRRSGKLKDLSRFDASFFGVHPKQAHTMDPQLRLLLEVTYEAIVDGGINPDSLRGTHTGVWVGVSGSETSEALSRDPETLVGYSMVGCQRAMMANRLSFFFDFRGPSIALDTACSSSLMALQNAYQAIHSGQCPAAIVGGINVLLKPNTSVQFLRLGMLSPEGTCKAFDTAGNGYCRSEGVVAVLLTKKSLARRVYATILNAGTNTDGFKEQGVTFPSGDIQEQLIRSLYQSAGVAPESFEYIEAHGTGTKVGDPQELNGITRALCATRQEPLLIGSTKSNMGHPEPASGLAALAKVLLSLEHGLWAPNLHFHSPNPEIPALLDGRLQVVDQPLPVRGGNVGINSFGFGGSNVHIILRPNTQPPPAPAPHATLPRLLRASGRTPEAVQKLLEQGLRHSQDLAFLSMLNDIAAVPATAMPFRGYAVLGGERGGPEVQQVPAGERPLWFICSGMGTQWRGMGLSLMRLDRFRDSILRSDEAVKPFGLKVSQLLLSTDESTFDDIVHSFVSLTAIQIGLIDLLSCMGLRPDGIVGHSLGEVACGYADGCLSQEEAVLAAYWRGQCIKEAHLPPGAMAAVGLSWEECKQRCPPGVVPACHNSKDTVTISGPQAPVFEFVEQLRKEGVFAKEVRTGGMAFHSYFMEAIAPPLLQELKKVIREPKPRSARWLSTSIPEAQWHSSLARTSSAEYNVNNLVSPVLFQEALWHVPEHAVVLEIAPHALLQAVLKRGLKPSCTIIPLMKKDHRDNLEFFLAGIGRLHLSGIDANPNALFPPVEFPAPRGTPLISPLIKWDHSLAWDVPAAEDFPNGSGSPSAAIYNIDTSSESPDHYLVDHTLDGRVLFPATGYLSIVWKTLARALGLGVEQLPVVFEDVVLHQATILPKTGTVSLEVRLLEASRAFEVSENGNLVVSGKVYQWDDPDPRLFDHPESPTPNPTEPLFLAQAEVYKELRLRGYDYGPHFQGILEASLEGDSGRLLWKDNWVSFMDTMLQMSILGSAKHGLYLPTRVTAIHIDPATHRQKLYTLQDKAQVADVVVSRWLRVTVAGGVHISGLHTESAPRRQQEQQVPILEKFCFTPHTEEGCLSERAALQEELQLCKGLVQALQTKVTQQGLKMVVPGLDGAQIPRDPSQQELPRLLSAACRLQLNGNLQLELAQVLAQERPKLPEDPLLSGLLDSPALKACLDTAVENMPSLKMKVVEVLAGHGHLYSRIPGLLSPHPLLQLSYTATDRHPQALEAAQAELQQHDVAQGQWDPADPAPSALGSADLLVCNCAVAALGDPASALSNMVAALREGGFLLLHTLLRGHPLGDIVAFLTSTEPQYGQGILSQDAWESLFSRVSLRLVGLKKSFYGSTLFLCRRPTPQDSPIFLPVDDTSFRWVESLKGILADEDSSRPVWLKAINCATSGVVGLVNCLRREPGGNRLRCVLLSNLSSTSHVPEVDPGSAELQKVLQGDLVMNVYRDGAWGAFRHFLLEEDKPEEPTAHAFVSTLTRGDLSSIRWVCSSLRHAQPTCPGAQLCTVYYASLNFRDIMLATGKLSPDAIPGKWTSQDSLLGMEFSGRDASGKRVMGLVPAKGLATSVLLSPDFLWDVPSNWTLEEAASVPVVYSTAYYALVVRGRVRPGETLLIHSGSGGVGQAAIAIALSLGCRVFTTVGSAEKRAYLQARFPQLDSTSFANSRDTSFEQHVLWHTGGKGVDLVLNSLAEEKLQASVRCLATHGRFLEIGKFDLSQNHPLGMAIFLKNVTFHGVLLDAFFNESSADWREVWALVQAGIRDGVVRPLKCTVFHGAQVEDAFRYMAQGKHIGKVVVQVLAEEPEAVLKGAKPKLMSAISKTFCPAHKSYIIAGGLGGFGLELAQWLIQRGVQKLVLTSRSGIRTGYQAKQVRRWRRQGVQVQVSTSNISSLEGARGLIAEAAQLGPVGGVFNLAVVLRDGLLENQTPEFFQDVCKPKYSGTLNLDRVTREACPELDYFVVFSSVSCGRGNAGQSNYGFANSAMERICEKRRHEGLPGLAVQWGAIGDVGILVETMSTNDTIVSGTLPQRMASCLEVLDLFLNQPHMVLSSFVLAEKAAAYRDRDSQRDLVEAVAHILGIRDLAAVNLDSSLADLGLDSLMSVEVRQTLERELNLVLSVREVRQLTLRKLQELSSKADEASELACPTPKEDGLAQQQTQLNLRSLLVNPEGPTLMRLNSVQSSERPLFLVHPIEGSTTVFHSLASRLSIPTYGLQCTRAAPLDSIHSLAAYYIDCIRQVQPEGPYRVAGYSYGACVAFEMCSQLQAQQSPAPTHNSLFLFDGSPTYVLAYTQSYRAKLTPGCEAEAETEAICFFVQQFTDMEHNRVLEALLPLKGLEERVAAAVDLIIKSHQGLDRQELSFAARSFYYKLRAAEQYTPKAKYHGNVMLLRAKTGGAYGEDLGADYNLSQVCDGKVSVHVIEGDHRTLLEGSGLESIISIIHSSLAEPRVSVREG
FAS-TE inh conf: confirmation of human fatty acid synthase thioesterase inhibitors; shares compounds with FAS-TE inh; recombinant FAS-TE, OMFH fluorogenic substrate, fluorescence; AID 624325; actives 45% (n = 2,300); inhibition, % at 15 µM;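 active = compounds inhibiting the enzyme by at least 50% at 15 µM in any one of the replicates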;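 note: 0% = enzyme with DMSO only and 100% = wells lacking enzyme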
* = called active by the depositor; ? = inconclusive; . = no result given. Hits are enriched below; roughly 2.1% of the tested compounds scored in any of these assays.

SMILES	RanGTP-Impb inh	Calpain2 inh	Runt-CBFb FRET	Runt-SMMHC FRET	FAS-TE inh	FAS-TE inh conf
COc1ccccc1C(=O)Oc1ccccc1C(=O)Nc1ccccc1	6	-38	-2	2	-4	.
COc1ccc(Nc2cc(C(=O)N3CCc4ccccc4C3)c3ccccc3n2)c(OC)c1	?	-75	0	-5	61*	28
Cc1ccc(SCc2cc(=O)[nH]c(/N=C(\N)Nc3cccc4ccccc34)n2)cc1	5	-10	2	0	58*	4
CCn1cc(C(=O)NCCc2ccccc2)c(=O)c2cc(S(=O)(=O)N(C)C)ccc21	1	.	.	.	23	.
Cc1ccc(C2NC(c3ccc(C)cc3)C([N+](=O)[O-])C(C)(C)C2[N+](=O)[O-])cc1 (stereo unspecified)	-1	5	0	3	60*	38
O=C(COC(=O)c1cc([N+](=O)[O-])ccc1N1CCOCC1)Nc1ccccc1OC(F)F	0	.	.	.	74*	79*
CCOc1ccc(C(=O)COC(=O)c2cc([N+](=O)[O-])ccc2N2CCOCC2)cc1	0	.	.	.	69*	63*
CC(C)c1nn2c(N)c(/C=C3\C=Nc4ccccc43)c(=O)nc2s1	?	-18	2	17	-6	.
COc1cc2nc3n(c(=O)c2cc1OC)-c1cc2ccccc2cc1C(=O)NC3Cc1ccccc1 (stereo unspecified)	.	.	.	.	53*	20
COc1cc(/C=N/Nc2nc(Nc3ccccc3)nc(N3CCOCC3)n2)ccc1OC(=O)c1ccco1	0	-112	-1	-1	67*	24
O=C(NCc1ccc(Cl)cc1)C1=Cc2cc(Cl)ccc2OC1	-4	-22	-1	3	64*	40
CC(NS(=O)(=O)c1cn(C)c(=O)n(C)c1=O)c1ccccc1 (stereo unspecified)	2	.	.	.	-3	.
Cc1ccc(C2C(/C=C3/SC(=S)NC3=O)=C(c3cccs3)Oc3ccccc32)cc1 (stereo unspecified)	-8	-2	-2	-24	64*	22
Cc1nn(Cc2ccc([N+](=O)[O-])cc2)c(=O)n1-c1ccc(Cl)cc1	7	-2	-1	-1	35	.
Cn1c(=O)c2c(ncn2CC(=O)OCC(=O)Nc2cc(Cl)ccc2C#N)n(C)c1=O	.	.	.	.	-7	.
Cc1cc2c(cc1C)N[C@]1(C[C@H]3CCCC(=O)N4CC[C@@H](C1)[C@@H]34)C(=NC(C)(C)CC(C)(C)C)N2	.	.	.	.	5	.
CCCCN(C(=O)CSc1nnc(Nc2ccccc2)s1)c1c(N)n(CCC)c(=O)[nH]c1=O	-2	33	-7	0	-4	.
N#CC(C#N)=C1SC(=Nc2ccccc2)C(=Nc2ccccc2)N1c1ccccc1	.	.	.	.	57*	37
O=C(NCc1ccc(Cl)cc1)c1ccc(NC(=O)C2CCCO2)cc1 (stereo unspecified)	2	.	.	.	-1	.
CC(=O)N[C@H]1[C@H]([C@H](O)[C@H](O)CO)O[C@](O)(C(=O)O)C[C@@H]1O	.	.	.	.	-4	.
CCOC(=O)c1c(C)[nH]c(C(=O)OCc2ccccc2F)c1C	5	.	.	.	3	.
COc1cc(C(=O)NCCSc2ccc(F)cc2)cc(OC)c1OC	8	.	.	.	-3	.
Cc1cc(C)cc(NC(=O)CSc2nnc(-c3cc(C)[nH]n3)n2N)c1	5	.	.	.	-3	.
N#CC(C#N)=c1ccc2c(c1)N1C3=C(CCCC3)CC3CCCCC31N=2 (stereo unspecified)	5	-103	-4	-1	51*	18
CC(=O)N1N=C(c2ccc(Br)cc2)CC1c1cccc([N+](=O)[O-])c1 (stereo unspecified)	.	.	.	.	62*	49*
SMILES	RanGTP-Impb inh	Calpain2 inh	Runt-CBFb FRET	Runt-SMMHC FRET	FAS-TE inh	FAS-TE inh conf
CC1CCc2c(C(=O)Oc3cccc(-n4cnnn4)c3)csc2C1 (stereo unspecified)	4	41	-1	-1	85*	56*
CCOc1ccc(-n2c(=O)c3sccc3n(CC(=O)NC3CCCCC3)c2=O)cc1	1	.	.	.	-3	.
CC(=O)Nc1nn(CC(C)C)c2nc3ccc(C)cc3cc12	.	.	.	.	-3	.
Cc1ccc(C)c(NC(=O)C(=O)NCCc2c[nH]c3ccccc23)c1	?	-18	1	0	11	.
Cc1ccc(NC(=O)CCNS(=O)(=O)c2cc(Br)cnc2N)cc1Cl	0	2	1	0	63*	44*
CC1S/C(=N\N=C\c2cccc([N+](=O)[O-])c2)N(C(C)(C)C)C1=O (stereo unspecified)	1	5	1	-4	54*	0
O=C(Nc1ccccc1)c1ccc(Nc2c([N+](=O)[O-])cc([N+](=O)[O-])c3ccccc23)cc1	-4	-67	-4	-6	69*	38
CN(C(=O)C1CCCCC1)C1CCS(=O)(=O)C1 (stereo unspecified)	-2	.	.	.	-2	.
Cn1c(SCC(=O)Nc2cccc(C(=O)O)c2)nnc1-c1cc2cc(Br)ccc2o1	-1	-89	-1	0	-1	.
COc1ccc([N+](=O)[O-])cc1/C=N/NC(=O)CNC(=O)c1cccc(F)c1	2	-5	-1	-2	70*	75*
COc1ccccc1C1OC(c2cccc([N+](=O)[O-])c2)=NN1C(C)=O (stereo unspecified)	10	-4	0	3	22	.
COc1cc(OC)c(C2=NOC(C(=O)NCc3ccc4c(c3)OCO4)C2)cc1Cl (stereo unspecified)	5	7	-1	3	60*	24
O=C(NCC1CCCCC1)C12CN(Cc3ccccc3)CC1C(c1cccc([N+](=O)[O-])c1)=NO2 (stereo unspecified)	-1	-75	-2	3	54*	30
COc1ccc(C2=NS(=O)(=O)N(C)C(C(=O)N(C)Cc3ccccc3)=C2)cc1OC	4	.	.	.	7	.
CCOC(=O)C1CCN(C(=O)COc2ccc([N+](=O)[O-])cc2)CC1	0	7	1	-5	59*	67*
COc1ccc(C(=O)NCCNc2ncc(C(F)(F)F)cc2Cl)cc1[N+](=O)[O-]	5	.	.	.	53*	47*
COCCCn1c(=N)c(C(=O)NCc2ccc3c(c2)OCO3)cc2c(=O)n3cccc(C)c3nc21	.	.	.	.	0	.
CCOC(=O)c1sc(=S)n(C)c1NC(=O)c1ccc(OC)cc1	9	4	29	1	4	.
COc1ccc(/C=C(\C#N)c2nc3ccccc3[nH]2)cc1O	7	.	.	.	0	.
O=S(=O)(Nc1cccc(-c2ccc(N3CCCCCC3)nn2)c1)c1ccc(F)cc1	2	.	.	.	62*	11
O=C(COc1ncnc2ccccc12)Nc1cc([N+](=O)[O-])ccc1Cl	-2	5	-2	2	51*	3
CCOc1ncccc1C(=O)Nc1cc(S(=O)(=O)N(CC)CC)ccc1N1CCOCC1	.	.	.	.	8	.
CC(C)(C)c1ccc(C(=O)NCC(=O)OCc2ccc([N+](=O)[O-])cc2)cc1	0	25	-3	-2	71*	83*

Screening results: PubChem BioAssay, several laboratories
